Where a SMILES comes first, the peptide text is derived from it. Bridges are numbered along the chain shown (N, C = ends).
How the values were obtained:
[1] = target: Melanocortin receptor 3 (Mus musculus) (UniProt P33033); experiment: Relative percent of stimulatory activity for mouse Melanocortin-3 receptor at 100 uM
In short: (§1)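 HEK-293 cells stably expressing mouse melanocortin receptors (G418-selected) were transiently transfected with a CRE/β-galactosidase reporter. 48 h after transfection, cells were stimulated for 6 h with peptide (10^-4 to 10^-12 M) or forskolin (10^-4 M) in DMEM with 0.1 mg/mL BSA and 0.1 mM IBMX. Lysates were incubated with ONPG at 37° and read at OD405. Signals were normalized to relative protein (OD595) and to forskolin response. EC50 came from nonlinear least-squares fits of duplicate experiments in quadruplet or more.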

[2] = target: Melanocortin receptor 3 (Mus musculus, UniProt P33033); experiment: Effective concentration for mouse Melanocortin-3 receptor
In short: (§2)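 HEK-293 cells stably expressing the mouse receptor (G418 selection), transiently transfected with a CRE/β-galactosidase reporter. Forskolin (10^-4 M) served as the control. After lysis, ONPG was added at 37° and OD405 was read. Signals were normalized to protein content and forskolin; EC50 came from a nonlinear least-squares fit, duplicate or more independent experiments in quadruplicate.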

[3] = target: Melanocortin receptor 4 (Mus musculus, UniProt P56450); experiment: Effective concentration for mouse Melanocortin-4 receptor; in short: as §2
[4] = target: Melanocyte-stimulating hormone receptor (Mus musculus, UniProt Q01727); experiment: Effective concentration for mouse Melanocortin-1 receptor
[5] = target: Melanocortin receptor 5 (Mus musculus, UniProt P41149); experiment: Effective concentration for mouse Melanocortin-5 receptor
[6] = species on record: Mus musculus; experiment: Relative effective concentration for Melanocortin-3 and Melanocortin-4 receptors
[7] = target: Melanocortin receptor 3 (Mus musculus) (UniProt P33033); experiment: Partial agonist activity towards mouse Melanocortin-3 receptor; format: functional; in short: as §1

Chain of Melanocortin receptor 5 (P41149 whole entry): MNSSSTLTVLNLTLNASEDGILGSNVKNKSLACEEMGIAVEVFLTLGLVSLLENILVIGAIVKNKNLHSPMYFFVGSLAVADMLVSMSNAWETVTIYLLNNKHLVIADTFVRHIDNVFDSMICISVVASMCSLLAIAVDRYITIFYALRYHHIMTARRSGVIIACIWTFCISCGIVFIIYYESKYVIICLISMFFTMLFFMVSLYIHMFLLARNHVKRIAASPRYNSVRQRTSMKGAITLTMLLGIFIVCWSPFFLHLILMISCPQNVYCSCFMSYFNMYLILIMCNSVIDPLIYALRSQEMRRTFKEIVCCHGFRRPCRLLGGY
Chain of Melanocyte-stimulating hormone receptor (Q01727 whole entry): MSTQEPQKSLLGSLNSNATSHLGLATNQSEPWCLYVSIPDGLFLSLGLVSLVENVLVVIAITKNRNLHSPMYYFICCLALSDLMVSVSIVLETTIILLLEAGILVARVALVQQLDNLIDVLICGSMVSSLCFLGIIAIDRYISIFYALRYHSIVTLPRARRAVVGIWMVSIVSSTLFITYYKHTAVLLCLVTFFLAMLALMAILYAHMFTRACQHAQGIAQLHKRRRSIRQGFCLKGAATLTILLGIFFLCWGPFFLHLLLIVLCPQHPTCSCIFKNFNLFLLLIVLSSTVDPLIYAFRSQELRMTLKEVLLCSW
Chain of Melanocortin receptor 3 (P33033 whole entry): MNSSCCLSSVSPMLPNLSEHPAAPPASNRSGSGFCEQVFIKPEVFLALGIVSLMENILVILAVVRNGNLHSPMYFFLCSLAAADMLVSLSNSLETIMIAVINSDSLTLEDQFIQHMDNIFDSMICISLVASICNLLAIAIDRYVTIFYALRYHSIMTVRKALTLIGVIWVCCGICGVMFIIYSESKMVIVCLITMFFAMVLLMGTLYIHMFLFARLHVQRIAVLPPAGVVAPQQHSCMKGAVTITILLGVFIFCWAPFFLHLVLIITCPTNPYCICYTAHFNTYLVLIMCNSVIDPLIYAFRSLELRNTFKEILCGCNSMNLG
Chain of Melanocortin receptor 4 (P56450 whole entry): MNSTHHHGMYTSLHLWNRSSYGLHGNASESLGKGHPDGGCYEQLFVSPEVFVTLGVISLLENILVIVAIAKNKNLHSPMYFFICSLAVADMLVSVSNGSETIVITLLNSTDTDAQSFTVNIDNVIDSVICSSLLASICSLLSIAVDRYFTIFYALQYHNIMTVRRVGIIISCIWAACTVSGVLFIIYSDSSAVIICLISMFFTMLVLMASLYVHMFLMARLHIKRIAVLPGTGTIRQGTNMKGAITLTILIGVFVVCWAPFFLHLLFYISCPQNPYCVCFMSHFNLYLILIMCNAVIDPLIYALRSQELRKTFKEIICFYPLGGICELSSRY
Chain of Melanocortin receptor 3 (Mus musculus) (P33033 whole entry): as the sequence (P33033 whole entry) above

| SMILES | EC50 [2] [nM] | Selectivity ratio [6] | further results |
| --- | --- | --- | --- |
| C[C@@H]1NC(=O)[C@H](CC(N)=O)NC(=O)[C@H](Cc2c[nH]c3ccccc23)NC(=O)[C@H](CCCN=C(N)N)NC(=O)[C@H](C)NC(=O)[C@H](Cc2c[nH]cn2)NC(=O)[C@@H](NC(=O)[C@@H](N)Cc2ccc(O)cc2)CC(=O)N([C@@H](Cc2ccc(O)cc2)C(N)=O)[C@@](C)(C(=O)O)NC(=O)[C@H](Cc2ccccc2)NC1=O | – | – | SA [1]: 60% |
| C[C@@H]1NC(=O)[C@H](CC(N)=O)NC(=O)[C@@H]2CCCN2C(=O)[C@H](CCCN=C(N)N)NC(=O)[C@@H](Cc2ccccc2)NC(=O)[C@H](Cc2c[nH]cn2)NC(=O)[C@@H](NC(=O)[C@@H](N)Cc2ccc(O)cc2)CC(=O)N([C@@H](Cc2ccc(O)cc2)C(N)=O)[C@@](C)(C(=O)O)NC(=O)[C@H](Cc2ccccc2)NC1=O | 39200 | – | – |
| C[C@@H]1NC(=O)[C@H](CC(N)=O)NC(=O)[C@H](Cc2c[nH]c3ccccc23)NC(=O)[C@H](CCCN=C(N)N)NC(=O)[C@@H]2CCCN2C(=O)[C@H](Cc2c[nH]cn2)NC(=O)[C@@H](NC(=O)[C@@H](N)Cc2ccc(O)cc2)CC(=O)N([C@@H](Cc2ccc(O)cc2)C(N)=O)[C@@](C)(C(=O)O)NC(=O)[C@H](Cc2ccccc2)NC1=O | 13200 | – | – |
| C[C@@H]1NC(=O)[C@H](CC(N)=O)NC(=O)[C@H](Cc2c[nH]c3ccccc23)NC(=O)[C@H](CCCCN)NC(=O)[C@@H](Cc2ccccc2)NC(=O)[C@H](Cc2c[nH]cn2)NC(=O)[C@@H](NC(=O)[C@@H](N)Cc2ccc(O)cc2)CC(=O)NC[C@@H](C(=O)N[C@@H](Cc2ccc(O)cc2)C(N)=O)NC(=O)[C@H](Cc2ccccc2)NC1=O | – | – | EC50 [3]: 8600 nM; EC50 [4]: 680 nM; EC50 [5]: 800 nM |
| C[C@@H]1NC(=O)[C@H](CC(N)=O)NC(=O)[C@H](C)NC(=O)[C@H](CCCN=C(N)N)NC(=O)[C@@H](Cc2ccccc2)NC(=O)[C@H](Cc2c[nH]cn2)NC(=O)[C@@H](NC(=O)[C@@H](N)Cc2ccc(O)cc2)CC(=O)N([C@@H](Cc2ccc(O)cc2)C(N)=O)[C@@](C)(C(=O)O)NC(=O)[C@H](Cc2ccccc2)NC1=O | 13500 | 19 | – |
| C[C@@H]1NC(=O)[C@H](CC(N)=O)NC(=O)[C@H](C)NC(=O)[C@H](CCCNC(=N)N)NC(=O)[C@@H](Cc2ccccc2)NC(=O)[C@H](Cc2c[nH]cn2)NC(=O)[C@@H](NC(=O)[C@@H](N)Cc2ccc(O)cc2)CC(=O)NC[C@@H](C(=O)N[C@@H](Cc2ccc(O)cc2)C(N)=O)NC(=O)[C@H](Cc2ccccc2)NC1=O | – | – | EC50 [3]: 710 nM; EC50 [4]: 350 nM; EC50 [5]: 50.1 nM |
| C[C@@H]1NC(=O)[C@H](CC(N)=O)NC(=O)[C@@H]2Cc3ccccc3CN2C(=O)[C@H](CCCN=C(N)N)NC(=O)[C@@H](Cc2ccccc2)NC(=O)[C@H](Cc2c[nH]cn2)NC(=O)[C@@H](NC(=O)[C@@H](N)Cc2ccc(O)cc2)CC(=O)N([C@@H](Cc2ccc(O)cc2)C(N)=O)[C@@](C)(C(=O)O)NC(=O)[C@H](Cc2ccccc2)NC1=O | 3400 | 13 | – |
| C[C@@H]1NC(=O)[C@H](CC(N)=O)NC(=O)[C@@H]2CCCN2C(=O)[C@H](CCCNC(=N)N)NC(=O)[C@@H](Cc2ccccc2)NC(=O)[C@H](Cc2c[nH]cn2)NC(=O)[C@@H](NC(=O)[C@@H](N)Cc2ccc(O)cc2)CC(=O)NC[C@@H](C(=O)N[C@@H](Cc2ccc(O)cc2)C(N)=O)NC(=O)[C@H](Cc2ccccc2)NC1=O | – | – | EC50 [3]: 7200 nM; EC50 [4]: 1000 nM; EC50 [5]: 700 nM |
| C[C@@H]1NC(=O)[C@H](CC(N)=O)NC(=O)[C@H](Cc2c[nH]c3ccccc23)NC(=O)[C@H](CCCCN)NC(=O)[C@@H](Cc2ccccc2)NC(=O)[C@H](Cc2c[nH]cn2)NC(=O)[C@@H](NC(=O)[C@@H](N)Cc2ccc(O)cc2)CC(=O)N([C@@H](Cc2ccc(O)cc2)C(N)=O)[C@@](C)(C(=O)O)NC(=O)[C@H](Cc2ccccc2)NC1=O | 30800 | – | – |
| C[C@@H]1NC(=O)[C@H](CC(N)=O)NC(=O)[C@H](Cc2c[nH]c3ccccc23)NC(=O)[C@H](CCCN=C(N)N)NC(=O)[C@@H](Cc2ccccc2)NC(=O)[C@H](C)NC(=O)[C@@H](NC(=O)[C@@H](N)Cc2ccc(O)cc2)CC(=O)N([C@@H](Cc2ccc(O)cc2)C(N)=O)[C@@](C)(C(=O)O)NC(=O)[C@H](Cc2ccccc2)NC1=O | 29 | 80 | – |
| C[C@@H]1NC(=O)[C@H](CC(N)=O)NC(=O)[C@H](Cc2ccc(-c3ccccc3)cc2)NC(=O)[C@H](CCCN=C(N)N)NC(=O)[C@@H](Cc2ccccc2)NC(=O)[C@H](Cc2c[nH]cn2)NC(=O)[C@@H](NC(=O)[C@@H](N)Cc2ccc(O)cc2)CC(=O)N([C@@H](Cc2ccc(O)cc2)C(N)=O)[C@@](C)(C(=O)O)NC(=O)[C@H](Cc2ccccc2)NC1=O | 450 | 11 | – |
| C[C@@H]1NC(=O)[C@H](CC(N)=O)NC(=O)[C@H](Cc2ccc3ccccc3c2)NC(=O)[C@H](CCCN=C(N)N)NC(=O)[C@@H](Cc2ccccc2)NC(=O)[C@H](Cc2c[nH]cn2)NC(=O)[C@@H](NC(=O)[C@@H](N)Cc2ccc(O)cc2)CC(=O)N([C@@H](Cc2ccc(O)cc2)C(N)=O)[C@@](C)(C(=O)O)NC(=O)[C@H](Cc2ccccc2)NC1=O | 5.56 | 21 | – |
| C[C@@H]1NC(=O)[C@H](CC(N)=O)NC(=O)[C@@H](Cc2ccc3ccccc3c2)NC(=O)[C@H](CCCN=C(N)N)NC(=O)[C@@H](Cc2ccccc2)NC(=O)[C@H](Cc2c[nH]cn2)NC(=O)[C@@H](NC(=O)[C@@H](N)Cc2ccc(O)cc2)CC(=O)N([C@@H](Cc2ccc(O)cc2)C(N)=O)[C@@](C)(C(=O)O)NC(=O)[C@H](Cc2ccccc2)NC1=O | 6.5 | 10 | – |
| C[C@@H]1NC(=O)[C@H](CC(N)=O)NC(=O)[C@H](Cc2c[nH]c3ccccc23)NC(=O)[C@H](CCCN=C(N)N)NC(=O)[C@@H](Cc2ccccc2)NC(=O)[C@@H]2CCCN2C(=O)[C@@H](NC(=O)[C@@H](N)Cc2ccc(O)cc2)CC(=O)N([C@@H](Cc2ccc(O)cc2)C(N)=O)[C@@](C)(C(=O)O)NC(=O)[C@H](Cc2ccccc2)NC1=O | – | – | pA2 [7]: 7.2 |
| C[C@@H]1NC(=O)[C@H](CC(N)=O)NC(=O)[C@H](Cc2c[nH]c3ccccc23)NC(=O)[C@H](CCCN=C(N)N)NC(=O)[C@@H](Cc2ccc(-c3ccccc3)cc2)NC(=O)[C@H](Cc2c[nH]cn2)NC(=O)[C@@H](NC(=O)[C@@H](N)Cc2ccc(O)cc2)CC(=O)N([C@@H](Cc2ccc(O)cc2)C(N)=O)[C@@](C)(C(=O)O)NC(=O)[C@H](Cc2ccccc2)NC1=O | 33 | 58 | – |
| C[C@@H]1NC(=O)[C@H](CC(N)=O)NC(=O)[C@H](Cc2c[nH]c3ccccc23)NC(=O)[C@H](C)NC(=O)[C@@H](Cc2ccccc2)NC(=O)[C@H](Cc2c[nH]cn2)NC(=O)[C@@H](NC(=O)[C@@H](N)Cc2ccc(O)cc2)CC(=O)N([C@@H](Cc2ccc(O)cc2)C(N)=O)[C@@](C)(C(=O)O)NC(=O)[C@H](Cc2ccccc2)NC1=O | 23800 | 730 | – |
| C[C@@H]1NC(=O)[C@H](CC(N)=O)NC(=O)[C@H](Cc2c[nH]c3ccccc23)NC(=O)[C@H](CCCN=C(N)N)NC(=O)[C@@H](Cc2ccccc2)NC(=O)C2(CCc3ccccc3C2)NC(=O)[C@@H](NC(=O)[C@@H](N)Cc2ccc(O)cc2)CC(=O)NC[C@@H](C(=O)N[C@@H](Cc2ccc(O)cc2)C(N)=O)NC(=O)[C@H](Cc2ccccc2)NC1=O (mixture of isomers) | – | – | EC50 [3]: 115 nM; EC50 [4]: 690 nM; EC50 [5]: 440 nM |
| C[C@@H]1NC(=O)[C@H](CC(N)=O)NC(=O)[C@H](Cc2c[nH]c3ccccc23)NC(=O)[C@@H]2CCCN2C(=O)[C@@H](Cc2ccccc2)NC(=O)[C@H](Cc2c[nH]cn2)NC(=O)[C@@H](NC(=O)[C@@H](N)Cc2ccc(O)cc2)CC(=O)N([C@@H](Cc2ccc(O)cc2)C(N)=O)[C@@](C)(C(=O)O)NC(=O)[C@H](Cc2ccccc2)NC1=O | 17300 | – | – |
| C[C@@H]1NC(=O)[C@H](CC(N)=O)NC(=O)[C@H](Cc2c[nH]c3ccccc23)NC(=O)[C@H](CCCN=C(N)N)NC(=O)[C@@H](Cc2ccccc2)NC(=O)[C@H](Cc2c[nH]cn2)NC(=O)[C@@H](NC(=O)[C@@H](N)Cc2ccc(O)cc2)CC(=O)N([C@@H](Cc2ccc(O)cc2)C(N)=O)[C@@](C)(C(=O)O)NC(=O)[C@@H](Cc2ccccc2)NC1=O | 14 | 21 | – |
| C[C@@H]1NC(=O)[C@H](CC(N)=O)NC(=O)[C@H](Cc2ccccc2)NC(=O)[C@H](Cc2ccccc2)NC(=O)[C@H](CCCNC(=N)N)NC(=O)[C@@H](NC(=O)[C@@H](N)Cc2ccc(O)cc2)CSSC[C@@H](C(=O)N[C@@H](Cc2ccc(O)cc2)C(N)=O)NC(=O)[C@H](Cc2ccccc2)NC1=O (H-YCRFFNAFCY-NH2; disulfide 2-9) | > 100000 | – | EC50 [5]: > 100000 nM |
| C[C@@H]1NC(=O)[C@H](CC(N)=O)NC(=O)[C@H](Cc2c[nH]c3ccccc23)NC(=O)[C@H](CCCN=C(N)N)NC(=O)[C@@H](Cc2cccc3ccccc23)NC(=O)[C@H](Cc2c[nH]cn2)NC(=O)[C@@H](NC(=O)[C@@H](N)Cc2ccc(O)cc2)CC(=O)N([C@@H](Cc2ccc(O)cc2)C(N)=O)[C@@](C)(C(=O)O)NC(=O)[C@H](Cc2ccccc2)NC1=O | 320 | 560 | – |
| C[C@@H]1NC(=O)[C@H](CC(N)=O)NC(=O)[C@H](Cc2c[nH]c3ccccc23)NC(=O)[C@H](CCCN=C(N)N)NC(=O)[C@@H](Cc2ccccc2)NC(=O)[C@H](Cc2c[nH]cn2)NC(=O)[C@@H](NC(=O)[C@@H](N)Cc2ccc(O)cc2)CC(=O)N([C@@H](Cc2ccc(O)cc2)C(N)=O)[C@@](C)(C(=O)O)NC(=O)[C@H](Cc2ccccc2)NC1=O | 0.97 | – | – |
